Here are results for four molecules from ChEMBL document CHEMBL4346654 (Eur J Med Chem, 2019).

Structures are written as SMILES. In brackets after ≈: the same amount, converted by molar mass.

What all share (assay type): functional
In assay [1] the test system is Staphylococcus aureus. Put plainly: Antibacterial activity against MLS-resistant Staphylococcus aureus PU 32 expressing inducible ermA gene assessed as reduction in microbial growth by CLSI based two-fold broth dilution method. (Broth dilution looks for growth in wells or tubes with falling amounts of substance.)
The test system of assay [2] is Streptococcus pneumoniae. Put plainly: Antibacterial activity against erythromycin-susceptible Streptococcus pneumoniae ATCC49619 assessed as reduction in microbial growth by CLSI based two-fold broth dilution method.
Assay [3] concerns Streptococcus pneumoniae. Put plainly: Bactericidal activity against erythromycin-susceptible Streptococcus pneumoniae ATCC49619 pretreated followed by subculture in absence of compound measured after 24 hrs. The essentials: (§1)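 Isolates were identified by 16S rDNA sequencing. MIC was determined by CLSI-recommended two-fold broth dilution. For MBC, samples from 1–8 fold MIC were transferred to culture medium and subcultured for 24 h without antibiotic.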

The subject of assay [4] is Haemophilus influenzae. Put plainly: Antibacterial activity against azithromycin-susceptible Haemophilus influenzae ATCC 49247 assessed as reduction in microbial growth by CLSI based two-fold broth dilution method.
The test system of assay [5] is Streptococcus pneumoniae. Put plainly: Selectivity ratio of MBC to MIC for erythromycin-susceptible Streptococcus pneumoniae ATCC49619. The essentials:
as §1

For assay [6], the system named is Streptococcus pneumoniae. Put plainly: Antibacterial activity against Streptococcus pneumoniae 07P390 expressing constitutive ermB gene assessed as reduction in microbial growth by CLSI based two-fold broth dilution method.
The subject of assay [7] is Streptococcus pneumoniae. Put plainly: Antibacterial activity against penicillin-susceptible Streptococcus pneumoniae PU 09 expressing mef gene assessed as reduction in microbial growth by CLSI based two-fold broth dilution method.
Assay [8] concerns Streptococcus pneumoniae. Put plainly: Bactericidal activity against penicillin-susceptible Streptococcus pneumoniae PU 09 expressing mef gene pretreated followed by subculture in absence of compound measured after 24 hrs. In a few lines: as §1
Assay [9] has as its system Streptococcus pneumoniae. Put plainly: Selectivity ratio of MBC to MIC for penicillin-susceptible Streptococcus pneumoniae PU 09 expressing mef gene. In a few lines: as §1
Assay [10] concerns Haemophilus influenzae. Put plainly: Bactericidal activity against azithromycin-susceptible Haemophilus influenzae ATCC 49247 pretreated followed by subculture in absence of compound measured after 24 hrs. The essentials:
as §1

In assay [11] the test system is Haemophilus influenzae. Put plainly: Selectivity ratio of MBC to MIC for azithromycin-susceptible Haemophilus influenzae ATCC 49247. The essentials: as §1
Assay [12] deals with Streptococcus pyogenes. Put plainly: Antibacterial activity against MLS-resistant Streptococcus pyogenes 01-968 expressing inducible ermB gene assessed as reduction in microbial growth by CLSI based two-fold broth dilution method.
Assay [13] concerns Streptococcus pyogenes. Put plainly: Bactericidal activity against MLS-resistant Streptococcus pyogenes 01-968 expressing inducible ermB gene pretreated followed by subculture in absence of compound measured after 24 hrs. In a few lines: (§2)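 MBC assay. Following MIC determination by CLSI standard two-fold broth dilution, samples at 1–8 fold MIC were transferred to fresh culture medium. They were subcultured for 24 h without antibiotic. Isolates were identified by 16S rDNA sequencing. S. aureus ATCC 29213 was used as a control strain.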

For assay [14], the system named is Streptococcus pyogenes. Put plainly: Selectivity ratio of MBC to MIC for MLS-resistant Streptococcus pyogenes 01-968 expressing inducible ermB gene. The essentials:
(§3)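 MBC/MIC ratio. MIC was measured by CLSI standard two-fold broth dilution. MBC was measured by transferring samples at 1–8 fold MIC to culture medium and subculturing for 24 h without antibiotic. Isolates were identified by 16S rDNA sequencing.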

For assay [15], the system named is Staphylococcus aureus. Put plainly: Bactericidal activity against MLS/methicillin-resistant Staphylococcus aureus PU 32 expressing inducible ermA gene pretreated followed by subculture in absence of compound measured after 24 hrs. The essentials: as §2
Assay [16] relates to Staphylococcus aureus. Put plainly: Selectivity ratio of MBC to MIC for MLS/methicillin-resistant Staphylococcus aureus PU 32 expressing inducible ermA gene. In a few lines: as §3
The subject of assay [17] is Staphylococcus aureus. Put plainly: Antibacterial activity against MLS-resistant Staphylococcus aureus PU 20 expressing constitutive ermC gene assessed as reduction in microbial growth by CLSI based two-fold broth dilution method.
Assay [18] deals with Staphylococcus aureus. Put plainly: Bactericidal activity against MLS-resistant Staphylococcus aureus PU 20 expressing constitutive ermC gene pretreated followed by subculture in absence of compound measured after 24 hrs. The essentials: as §2
Assay [19] has as its system Streptococcus pneumoniae. Put plainly: Bactericidal activity against Streptococcus pneumoniae 07P390 expressing constitutive ermB gene pretreated followed by subculture in absence of compound measured after 24 hrs. The essentials:
as §1

As for `CC[C@H]1OC(=O)[C@@](C)(F)C(=O)[C@H](C)[C@@H](O[C@@H]2O[C@H](C)C[C@H](N(C)C)[C@H]2O)[C@](C)(OC)C[C@@H](C)/C(=N\OCC#Cc2ccc([N+](=O)[O-])nc2)[C@H](C)[C@H]2OC(=O)O[C@@]21C`, the MIC in the assay on Staphylococcus aureus [1] was 0.25 µg/mL; with Streptococcus pneumoniae [2] it was 0.125 µg/mL; with Haemophilus influenzae [4] it was 16 µg/mL; in the assay on Streptococcus pneumoniae [6] it was over 32 µg/mL; in the assay on Streptococcus pneumoniae [7], 1 µg/mL; with Streptococcus pyogenes [12], 0.016 µg/mL. In the assay on Staphylococcus aureus [17], the MIC is 128 µg/mL. The MBC in the assay with Streptococcus pneumoniae [3] is 0.125 µg/mL (≈ 0.155 µM); in the assay with Streptococcus pneumoniae [8], 4 µg/mL (≈ 4.96 µM); with Haemophilus influenzae [10] it was 32 µg/mL (≈ 39.7 µM); in the assay with Streptococcus pyogenes [13] it was 0.062 µg/mL (≈ 0.0768 µM); in the assay on Staphylococcus aureus [15], 2 µg/mL (≈ 2.48 µM); in the assay with Staphylococcus aureus [18] it was over 256 µg/mL. For the same molecule, the Selectivity ratio came out at 1 in the assay with Streptococcus pneumoniae [5]; 4 in the assay with Streptococcus pneumoniae [9]; 2 in the assay with Haemophilus influenzae [11]; 4 with Streptococcus pyogenes [14]; 8 with Staphylococcus aureus [16].
Take `CC[C@H]1OC(=O)[C@@](C)(F)C(=O)[C@H](C)[C@@H](O[C@@H]2O[C@H](C)C[C@H](N(C)C)[C@H]2O)[C@](C)(OC)C[C@@H](C)/C(=N\OCC#Cc2cncc(C(=O)NC)c2)[C@H](C)[C@H]2OC(=O)O[C@@]21C`: the MIC with Staphylococcus aureus [1] is 0.5 µg/mL; in the assay with Streptococcus pneumoniae [2] it was 0.125 µg/mL; in the assay on Haemophilus influenzae [4], 8 µg/mL; in the assay on Streptococcus pneumoniae [6] it was 32 µg/mL; in the assay on Streptococcus pneumoniae [7], 1 µg/mL; with Streptococcus pyogenes [12], 0.062 µg/mL. Moreover, the MIC with Staphylococcus aureus [17] stood at 256 µg/mL. The MBC is 0.25 µg/mL (≈ 0.305 µM) in the assay on Streptococcus pneumoniae [3]; 1 µg/mL (≈ 1.22 µM) with Streptococcus pneumoniae [8]; over 32 µg/mL in the assay with Streptococcus pneumoniae [19]; 16 µg/mL (≈ 19.5 µM) with Haemophilus influenzae [10]; over 0.5 µg/mL in the assay on Streptococcus pyogenes [13]; over 4 µg/mL with Staphylococcus aureus [15]. Also, the MBC in the assay on Staphylococcus aureus [18] was over 256 µg/mL. For the same molecule, the Selectivity ratio is on record as 2 in the assay with Streptococcus pneumoniae [5]; 1 in the assay with Streptococcus pneumoniae [9]; 2 in the assay with Haemophilus influenzae [11]; over 8 in the assay with Streptococcus pyogenes [14]; over 8 with Staphylococcus aureus [16].
In the case of `CC[C@H]1OC(=O)[C@@](C)(F)C(=O)[C@H](C)[C@@H](O[C@@H]2O[C@H](C)C[C@H](N(C)C)[C@H]2O)[C@](C)(OC)C[C@@H](C)/C(=N\OC/C=C/c2cncc(O)c2)[C@H](C)[C@H]2OC(=O)O[C@@]21C`, the MIC with Staphylococcus aureus [1] amounted to 0.25 µg/mL; in the assay on Streptococcus pneumoniae [2], 0.125 µg/mL; in the assay with Haemophilus influenzae [4] it was 16 µg/mL; in the assay on Streptococcus pneumoniae [6] it was 32 µg/mL; in the assay on Streptococcus pneumoniae [7] it was 2 µg/mL; with Streptococcus pyogenes [12], 0.062 µg/mL. Moreover, in the assay on Staphylococcus aureus [17], the MIC worked out at 256 µg/mL. Also, the MBC in the assay on Streptococcus pneumoniae [3] is 0.5 µg/mL (≈ 0.641 µM); with Streptococcus pneumoniae [8] it was 4 µg/mL (≈ 5.13 µM); in the assay with Streptococcus pneumoniae [19], over 32 µg/mL; in the assay on Haemophilus influenzae [10], 16 µg/mL (≈ 20.5 µM); with Streptococcus pyogenes [13], over 0.5 µg/mL; in the assay on Staphylococcus aureus [15] it was over 2 µg/mL. Further, the MBC in the assay with Staphylococcus aureus [18] is over 256 µg/mL. In addition, the Selectivity ratio in the assay with Streptococcus pneumoniae [5] was 4; in the assay with Streptococcus pneumoniae [9] it was 2; in the assay with Haemophilus influenzae [11], 1; in the assay with Streptococcus pyogenes [14] it was over 8; with Staphylococcus aureus [16], over 8.
As for `CC[C@H]1OC(=O)[C@@](C)(F)C(=O)[C@H](C)[C@@H](O[C@@H]2O[C@H](C)C[C@H](N(C)C)[C@H]2O)[C@](C)(OC)C[C@@H](C)/C(=N\OC/C=C/c2cncc(N)c2)[C@H](C)[C@H]2OC(=O)O[C@@]21C`, the MIC is 0.5 µg/mL in the assay with Staphylococcus aureus [1]; 0.125 µg/mL in the assay with Streptococcus pneumoniae [2]; 8 µg/mL with Haemophilus influenzae [4]; over 32 µg/mL in the assay with Streptococcus pneumoniae [6]; 1 µg/mL in the assay on Streptococcus pneumoniae [7]; 0.031 µg/mL with Streptococcus pyogenes [12]. Also, the MIC in the assay with Staphylococcus aureus [17] worked out at 256 µg/mL. Moreover, the MBC in the assay with Streptococcus pneumoniae [3] was 0.125 µg/mL (≈ 0.16 µM); with Streptococcus pneumoniae [8], 1 µg/mL (≈ 1.28 µM); with Haemophilus influenzae [10], 16 µg/mL (≈ 20.5 µM); in the assay with Streptococcus pyogenes [13] it was over 0.25 µg/mL; in the assay on Staphylococcus aureus [15], over 4 µg/mL; in the assay on Staphylococcus aureus [18], over 256 µg/mL. For the same molecule, the Selectivity ratio with Streptococcus pneumoniae [5] is 1; in the assay on Streptococcus pneumoniae [9], 1; in the assay with Haemophilus influenzae [11], 2; in the assay on Streptococcus pyogenes [14], over 8; in the assay with Staphylococcus aureus [16], over 8.
